Results as given in ChEMBL document CHEMBL4007408, “Identification of Novel Triazole-Based Nicotinamide Phosphoribosyltransferase (NAMPT) Inhibitors Endowed with Antiproliferative and Antiinflammatory Activity” (J Med Chem, 2017).
Each block holds one compound with its values, some of them ahead of it. The source made the active and inactive calls. The calls are words filed in the database; no cut-off is given here.

How the values were obtained:
[1] = target: Nicotinamide phosphoribosyltransferase (Mus musculus, UniProt Q99KQ4); assay: Inhibition of recombinant mouse NAMPT expressed in bacterial expression system using nicotinamide as substrate after 1 hr by fluorescence based NMNAT-3 enzyme coupled assay; settings: read-out: IC50
Chain of Nicotinamide phosphoribosyltransferase (Mus musculus, UniProt Q99KQ4) (Q99KQ4 whole entry): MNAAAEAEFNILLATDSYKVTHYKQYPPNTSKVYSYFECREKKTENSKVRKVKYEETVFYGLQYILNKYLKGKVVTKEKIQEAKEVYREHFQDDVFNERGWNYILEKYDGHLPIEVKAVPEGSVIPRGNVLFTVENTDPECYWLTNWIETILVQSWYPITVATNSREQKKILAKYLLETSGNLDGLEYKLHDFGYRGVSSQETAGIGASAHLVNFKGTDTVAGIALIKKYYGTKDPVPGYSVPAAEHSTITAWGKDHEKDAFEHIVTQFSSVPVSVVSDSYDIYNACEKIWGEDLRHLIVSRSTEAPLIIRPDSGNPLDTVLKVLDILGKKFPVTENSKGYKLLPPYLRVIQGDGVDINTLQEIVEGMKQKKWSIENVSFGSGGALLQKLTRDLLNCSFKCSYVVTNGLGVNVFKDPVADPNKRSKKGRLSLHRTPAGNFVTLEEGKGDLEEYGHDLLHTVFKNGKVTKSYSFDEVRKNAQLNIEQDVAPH

SH-SY5Y = assay: Cytotoxicity against human SH-SY5Y cells assessed as reduction in cell viability after 56 hrs by MTT assay; assay type: functional, cell-based; settings: Homo sapiens, SH-SY5Y, 56 h; read-out: EC50
Mus musculus [2] = assay: In vivo inhibition of NAMPT in DNBS-induced BALB/c mouse colitis model assessed as reduction in loss of body weight at 20 mg/kg, ip bid administered for 3 days post DNBS challenge; assay type: functional, organism-based
Mus musculus [3] = assay: In vivo inhibition of NAMPT in DNBS-induced BALB/c mouse colitis model assessed as reduction in mucosal congestion at 20 mg/kg, ip bid administered for 3 days post DNBS challenge; assay type: functional, organism-based
Mus musculus [4] = assay: In vivo inhibition of NAMPT in DNBS-induced BALB/c mouse colitis model assessed as reduction in erosion at 20 mg/kg, ip bid administered for 3 days post DNBS challenge; assay type: functional, organism-based
Mus musculus [5] = assay: In vivo inhibition of NAMPT in DNBS-induced BALB/c mouse colitis model assessed as reduction in hemorrhagic ulcerations at 20 mg/kg, ip bid administered for 3 days post DNBS challenge; assay type: functional, organism-based
Mus musculus [6] = assay: In vivo inhibition of NAMPT in DNBS-induced BALB/c mouse colitis model assessed as reduction in neutrophil infiltration by measuring myeloperoxidase levels at 20 mg/kg, ip bid administered for 3 days post DNBS challenge by ELISA; assay type: functional, organism-based
[7] = target: Nicotinamide phosphoribosyltransferase (Homo sapiens, UniProt P43490); assay: Inhibition of NAMPT in human Jurkat T cells assessed as reduction in NAD levels; assay type: cell-based
Chain of Nicotinamide phosphoribosyltransferase (Homo sapiens, UniProt P43490) (P43490 whole entry): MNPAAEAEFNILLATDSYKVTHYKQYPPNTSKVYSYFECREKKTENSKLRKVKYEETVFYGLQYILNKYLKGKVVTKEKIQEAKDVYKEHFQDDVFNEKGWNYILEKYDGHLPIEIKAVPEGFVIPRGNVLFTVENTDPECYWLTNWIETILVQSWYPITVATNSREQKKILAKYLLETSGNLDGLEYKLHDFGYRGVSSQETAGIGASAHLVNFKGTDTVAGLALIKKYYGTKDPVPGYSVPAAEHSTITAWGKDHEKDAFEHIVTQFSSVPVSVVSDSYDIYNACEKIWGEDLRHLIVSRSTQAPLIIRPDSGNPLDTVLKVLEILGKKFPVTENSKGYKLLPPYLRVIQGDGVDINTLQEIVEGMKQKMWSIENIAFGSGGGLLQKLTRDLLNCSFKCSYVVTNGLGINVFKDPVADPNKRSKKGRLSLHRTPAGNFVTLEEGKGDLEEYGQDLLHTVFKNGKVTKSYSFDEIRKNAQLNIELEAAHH

Liver [8] = assay: Stability in human liver microsomes after 60 mins by LC-ESI-MS analysis; assay type: ADME, microsome; settings: 1 h
Liver [9] = assay: Stability in Wistar Han rat liver microsomes after 60 mins by LC-ESI-MS analysis; assay type: ADME, microsome; settings: 1 h
[10] = Drug metabolism in Wistar Han rat liver microsomes assessed as mixed function oxidase mediated compound cleavage by measuring compound remaining after 60 mins in presence of NADPH-regenerating system by LC-UV analysis; assay type: ADME; settings: read-out: Stability
How it was run: (§1)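 Substrate at 50 μM final, with rat or human liver microsomes at 1.0 mg/ml protein, in 50 mM Tris-HCl pH 7.4. Mix held 3.3 mM MgCl2, 1% acetonitrile and an NADPH-regenerating system (1.3 mM β-NADP, 3.3 mM glucose 6-phosphate, 0.4 U/ml G6PDH). Shaken 60 min at 37 °C, stopped with ice-cold acetonitrile. LC-UV gave % residual substrate versus a no-microsome control, mean of two replicates.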

[11] = Drug metabolism in human liver microsomes assessed as mixed function oxidase mediated compound cleavage by measuring compound remaining after 60 mins in presence of NADPH-regenerating system by LC-UV analysis; assay type: ADME; settings: read-out: Stability; how it was run: as §1
[12] = Stability in Wistar Han rat liver microsomes assessed as mixed function oxidase mediated compound cleavage after 60 mins in presence of NADPH-regenerating system by LC-UV analysis; assay type: ADME; settings: 1 h; how it was run: as §1
Liver [13] = assay: Stability in human liver microsomes assessed as mixed function oxidase mediated compound cleavage after 60 mins in presence of NADPH-regenerating system by LC-UV analysis; assay type: ADME, microsome; settings: 1 h; how it was run: as §1
Liver [14] = assay: Drug metabolism in Wistar Han rat liver microsomes assessed as pyridine N-oxidation after 60 mins in presence of NADPH-regenerating system by LC-UV analysis; assay type: ADME, microsome; settings: 1 h
How it was run: (§2)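 Metabolites were characterized by LC-ESI-MSn on supernatants of 60 min, 37 °C incubations. Each used 50 μM substrate with rat or human liver microsomes (1.0 mg/ml protein) in 50 mM Tris-HCl pH 7.4 with 3.3 mM MgCl2, 1% acetonitrile and an NADPH-regenerating system. Reactions were quenched with cold acetonitrile and centrifuged.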

Liver [15] = assay: Drug metabolism in human liver microsomes assessed as pyridine N-oxidation after 60 mins in presence of NADPH-regenerating system by LC-UV analysis; assay type: ADME, microsome; settings: 1 h; how it was run: as §2
[16] = Half life in athymic Nu/Nu Harlan mouse at 10 mg/kg, iv administered as single dose up to 24 hrs by LC-ESI-MS analysis; assay type: ADME, organism-based; settings: in vivo
[17] = AUC in athymic Nu/Nu Harlan mouse at 10 mg/kg, iv administered as single dose up to 24 hrs by LC-ESI-MS analysis; assay type: ADME, organism-based; set-up: time < 24 hr, dose 10 mg/kg, route intravenous; settings: in vivo
[18] = Clearance in athymic Nu/Nu Harlan mouse at 10 mg/kg, iv administered as single dose up to 24 hrs by LC-ESI-MS analysis; assay type: ADME, organism-based; settings: in vivo
[19] = Volume of distribution in athymic Nu/Nu Harlan mouse at 10 mg/kg, iv administered as single dose up to 24 hrs by LC-ESI-MS analysis; assay type: ADME, organism-based; settings: in vivo
A2780 [20] = assay: Cytotoxicity against human A2780 cells assessed as reduction in cell viability; assay type: functional, cell-based
A2780 [21] = assay: Antitumor activity against human A2780 cells xenografted in athymic nu/nu Harlan mouse assessed as reduction in tumor growth at 10 mg/kg, ip bid administered for 8 consecutive days; assay type: functional, organism-based
Liver [22] = assay: Drug level in human liver microsomes treated with N-(biphenyl-2-yl)-8-(4-(pyridin-3-yl)-1H-1,2,3-triazol-1-yl)octanamide after 60 mins by LC-ESI-MS analysis; assay type: ADME, microsome
Liver [23] = assay: Drug level in Wistar Han rat liver microsomes treated with N-(biphenyl-2-yl)-8-(4-(pyridin-3-yl)-1H-1,2,3-triazol-1-yl)octanamide after 60 mins by LC-ESI-MS analysis; assay type: ADME, microsome
Liver [24] = assay: Drug level in human liver microsomes treated with N-(7-(4-(Pyridin-3-yl)-1H-1,2,3-triazol-1-yl)heptyl)-[1,1'-biphenyl]-2-carboxamide after 60 mins in presence of NADPH-regenerating system by LC-UV analysis; assay type: ADME, microsome; how it was run: as §1
Liver [25] = assay: Drug level in Wistar Han rat liver microsomes treated with N-(7-(4-(Pyridin-3-yl)-1H-1,2,3-triazol-1-yl)heptyl)-[1,1'-biphenyl]-2-carboxamide after 60 mins in presence of NADPH-regenerating system by LC-UV analysis; assay type: ADME, microsome; how it was run: as §1

IC50 [1]: 49.9 nM
Structure (SMILES): O=C(CCCCCCCc1cc(-c2cccnc2)on1)Nc1ccccc1-c1ccccc1
EC50 (SH-SY5Y): 59.8 nM

IC50 [1]: 47 nM
Structure (SMILES): O=S(=O)(NCCCCCCCCn1cc(-c2cccnc2)nn1)c1ccccc1-c1ccccc1
EC50 (SH-SY5Y): 12.6 nM

Structure (SMILES): O=S(=O)(NCCCCCCCn1cc(-c2cccnc2)nn1)c1ccccc1-c1ccccc1
EC50 (SH-SY5Y): 99.2 nM

Structure (SMILES): c1ccc(-c2ccccc2-n2cc(CCCCCCCn3cc(-c4cccnc4)nn3)nn2)cc1
EC50 (SH-SY5Y): 55.1 nM

Structure (SMILES): C[C@@H]1C[C@H]2[C@@H]3CCC4=CC(=O)C=C[C@]4(C)[C@@]3(F)[C@@H](O)C[C@]2(C)[C@@]1(O)C(=O)CO
inhibition (Mus musculus [2]): Active | inhibition (Mus musculus [3]): Active | inhibition (Mus musculus [4]): Active | inhibition (Mus musculus [5]): Active | inhibition (Mus musculus [6]): Active

IC50 [1]: 269 nM
Structure (SMILES): O=C(CCCCCCCc1nnc(-c2cccnc2)[nH]1)Nc1ccccc1-c1ccccc1
EC50 (SH-SY5Y): 82.9 nM

Structure (SMILES): O=C(CCCCCCCc1cc(-c2cccnc2)[nH]n1)Nc1ccccc1-c1ccccc1
EC50 (SH-SY5Y): 384 nM

Structure (SMILES): c1ccc(-c2ccccc2-c2cn(CCCCCCCc3cn(-c4cccnc4)nn3)nn2)cc1
EC50 (SH-SY5Y): 84.2 nM

IC50 [1]: 8.1 nM | IC50 [7]: 7.8 nM | Stability (Liver [8]): Stable | Stability (Liver [9]): Stable | remaining at 1 h [10]: 47% | remaining at 1 h [11]: 87% | Stability [12]: Stable | Stability (Liver [13]): Stable | Drug metabolism (Liver [14]): Metabolite_Detected | Drug metabolism (Liver [15]): Metabolite_Detected | half-life [16]: 1.48 h | AUC at 24 h [17]: 2250 ng·h/mL | clearance [18]: 74 mL/min/kg | Vd [19]: 9.4 L/kg
Structure (SMILES): c1ccc(-c2ccccc2-c2cn(CCCCCCCn3cc(-c4cccnc4)nn3)nn2)cc1
EC50 (SH-SY5Y): 9.1 nM | IC50 (A2780 [20]): 5.8 nM | inhibition (A2780 [21]): inactive

Structure (SMILES): c1ccc(-c2ccccc2-c2cn(CCCCCCn3cc(-c4cccnc4)nn3)nn2)cc1
EC50 (SH-SY5Y): 36.6 nM

Structure (SMILES): c1ccc(-c2ccccc2OCCCc2ccc(-n3cc(-c4cccnc4)nn3)cc2)cc1
EC50 (SH-SY5Y): 71 nM

Structure (SMILES): c1ccc(-c2ccccc2CNCCCCCCCn2cc(-c3cccnc3)nn2)cc1
EC50 (SH-SY5Y): 237 nM

Structure (SMILES): O=C(NCCCCCCCCn1cc(-c2cccnc2)nn1)c1ccccc1-c1ccccc1
EC50 (SH-SY5Y): 194 nM

Structure (SMILES): c1ccc(-c2ccccc2OCc2ccc(CCn3cc(-c4cccnc4)nn3)cc2)cc1
EC50 (SH-SY5Y): 160 nM

Structure (SMILES): c1ccc(-c2ccccc2Oc2ccc(CCCn3cc(-c4cccnc4)nn3)cc2)cc1
EC50 (SH-SY5Y): > 500 nM

Structure (SMILES): O=C(Nc1ccccc1-c1ccccc1)OCCCCCCCn1cc(-c2cccnc2)nn1
EC50 (SH-SY5Y): 36 nM

Structure (SMILES): Nc1ccccc1-c1ccccc1
Drug metabolism (Liver [22]): Metabolite_Detected | Drug metabolism (Liver [23]): Metabolite_Detected

Structure (SMILES): O=C(NCCCCCCn1cc(-c2cccnc2)nn1)c1ccccc1-c1ccccc1
EC50 (SH-SY5Y): 22.2 nM

Drug metabolism (Liver [24]): Metabolite_Detected | Drug metabolism (Liver [25]): Metabolite_Detected
Structure (SMILES): NC(=O)c1ccccc1-c1ccccc1

Structure (SMILES): c1ccc(-c2ccccc2-c2cn(CCCCCCCCn3cc(-c4cccnc4)nn3)nn2)cc1
EC50 (SH-SY5Y): 74.5 nM

Structure (SMILES): O=C(CCCCCCCc1nnc(-c2cccnc2)o1)Nc1ccccc1-c1ccccc1
EC50 (SH-SY5Y): 370 nM
